# Assay results reported in ChEMBL document CHEMBL5058577, “EUbOPEN Chemogenomics Library 2 (Multiplex)” (2022).
# Test system: Fibroblast
# Assay: Multiplex assay against human fibroblast
# Assay type: toxicity, cell-based
# Procedure, shortened: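 Live cells carried four stains from seeding: Hoechst33342, BioTracker Green Microtubule Cytoskeleton Dye, MitoTracker Red and Annexin V Alexa Fluor 680. They were imaged on a CQ1 microscope at 37°C and 5% CO2 after compound addition. Using CellPathfinder machine-learning gating, cells were split into Hoechst high-intensity objects or normal cells, normal cells into healthy, pyknosed or fragmented nuclei, and pyknosed cells into mitotic or apoptotic; tubulin, mitochondrial-mass and membrane-permeability phenotypes are per cents of healthy-nucleus cells.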
# [1] = 12 h, 1 µM, compound concentration 1 uM, replicate 1
# [2] = 12 h, 1 µM, compound concentration 1 uM, replicate 2
# [3] = 12 h, 10 µM, compound concentration 10 uM, replicate 1
# [4] = 12 h, 10 µM, compound concentration 10 uM, replicate 2
# [5] = 24 h, 1 µM, compound concentration 1 uM, replicate 1
# [6] = 24 h, 1 µM, compound concentration 1 uM, replicate 2
# [7] = 24 h, 10 µM, compound concentration 10 uM, replicate 1
# [8] = 24 h, 10 µM, compound concentration 10 uM, replicate 2
# [9] = 48 h, 1 µM, compound concentration 1 uM, replicate 1
# [10] = 48 h, 1 µM, compound concentration 1 uM, replicate 2
# [11] = 48 h, 10 µM, compound concentration 10 uM, replicate 1
# [12] = 48 h, 10 µM, compound concentration 10 uM, replicate 2
smiles,measurement,setting,value
Cl.NCCc1ccc(O)c(O)c1 [DOPAMINE HYDROCHLORIDE],Population Apoptotic (%),[1],42%
same,Population Fragmented Nuclei (%),[1],13%
same,Population Healthy Nuclei (%),[1],63%
same,Population Hoechst High Intensity Objects (%),[1],1%
same,Population Membrane Permeable-Phenotype (%),[1],0%
same,Population Mitochondria Different-Phenotype (%),[1],1%
same,Population Mitotic Cells (%),[1],57%
same,Population Normal (%),[1],98%
same,Population Pyknosed Nuclei (%),[1],23%
same,Population Tubulin-Different-Phenotype (%),[1],34%
same,Total Cell Count,[1],115
same,Population Apoptotic (%),[2],44%
same,Population Fragmented Nuclei (%),[2],34%
same,Population Healthy Nuclei (%),[2],40%
same,Population Membrane Permeable-Phenotype (%),[2],4%
same,Population Mitochondria Different-Phenotype (%),[2],6%
same,Population Mitotic Cells (%),[2],55%
same,Population Pyknosed Nuclei (%),[2],24%
same,Population Tubulin-Different-Phenotype (%),[2],45%
same,Total Cell Count,[2],152
same,Population Apoptotic (%),[3],56%
same,Population Fragmented Nuclei (%),[3],14%
same,Population Healthy Nuclei (%),[3],62%
same,Population Hoechst High Intensity Objects (%),[3],3%
same,Population Membrane Permeable-Phenotype (%),[3],0%
same,Population Mitochondria Different-Phenotype (%),[3],3%
same,Population Mitotic Cells (%),[3],43%
same,Population Normal (%),[3],96%
same,Population Pyknosed Nuclei (%),[3],23%
same,Population Tubulin-Different-Phenotype (%),[3],14%
same,Total Cell Count,[3],135
same,Population Apoptotic (%),[4],41%
same,Population Fragmented Nuclei (%),[4],35%
same,Population Healthy Nuclei (%),[4],40%
same,Population Hoechst High Intensity Objects (%),[4],4%
same,Population Membrane Permeable-Phenotype (%),[4],6%
same,Population Mitochondria Different-Phenotype (%),[4],6%
same,Population Mitotic Cells (%),[4],58%
same,Population Normal (%),[4],95%
same,Population Tubulin-Different-Phenotype (%),[4],44%
same,Total Cell Count,[4],127
same,Population Apoptotic (%),[5],55%
same,Population Fragmented Nuclei (%),[5],14%
same,Population Healthy Nuclei (%),[5],69%
same,Population Hoechst High Intensity Objects (%),[5],0%
same,Population Membrane Permeable-Phenotype (%),[5],1%
same,Population Mitochondria Different-Phenotype (%),[5],1%
same,Population Mitotic Cells (%),[5],44%
same,Population Normal (%),[5],99%
same,Population Pyknosed Nuclei (%),[5],16%
same,Population Tubulin-Different-Phenotype (%),[5],31%
same,Total Cell Count,[5],112
same,Population Apoptotic (%),[6],51%
same,Population Fragmented Nuclei (%),[6],34%
same,Population Healthy Nuclei (%),[6],47%
same,Population Hoechst High Intensity Objects (%),[6],2%
same,Population Membrane Permeable-Phenotype (%),[6],7%
same,Population Mitochondria Different-Phenotype (%),[6],0%
same,Population Mitotic Cells (%),[6],48%
same,Population Normal (%),[6],97%
same,Population Pyknosed Nuclei (%),[6],18%
same,Population Tubulin-Different-Phenotype (%),[6],37%
same,Total Cell Count,[6],150
same,Population Apoptotic (%),[7],55%
same,Population Fragmented Nuclei (%),[7],16%
same,Population Healthy Nuclei (%),[7],69%
same,Population Hoechst High Intensity Objects (%),[7],2%
same,Population Membrane Permeable-Phenotype (%),[7],1%
same,Population Mitochondria Different-Phenotype (%),[7],5%
same,Population Mitotic Cells (%),[7],44%
same,Population Normal (%),[7],97%
same,Population Pyknosed Nuclei (%),[7],13%
same,Population Tubulin-Different-Phenotype (%),[7],22%
same,Total Cell Count,[7],136
same,Population Apoptotic (%),[8],47%
same,Population Fragmented Nuclei (%),[8],37%
same,Population Healthy Nuclei (%),[8],46%
same,Population Hoechst High Intensity Objects (%),[8],3%
same,Population Membrane Permeable-Phenotype (%),[8],3%
same,Population Mitochondria Different-Phenotype (%),[8],7%
same,Population Mitotic Cells (%),[8],52%
same,Population Normal (%),[8],96%
same,Population Pyknosed Nuclei (%),[8],15%
same,Population Tubulin-Different-Phenotype (%),[8],56%
same,Total Cell Count,[8],126
same,Population Apoptotic (%),[9],36%
same,Population Fragmented Nuclei (%),[9],22%
same,Population Healthy Nuclei (%),[9],66%
same,Population Hoechst High Intensity Objects (%),[9],6%
same,Population Membrane Permeable-Phenotype (%),[9],1%
same,Population Mitochondria Different-Phenotype (%),[9],2%
same,Population Mitotic Cells (%),[9],63%
same,Population Normal (%),[9],93%
same,Population Pyknosed Nuclei (%),[9],10%
same,Population Tubulin-Different-Phenotype (%),[9],28%
same,Total Cell Count,[9],110
same,Population Apoptotic (%),[10],38%
same,Population Fragmented Nuclei (%),[10],33%
same,Population Healthy Nuclei (%),[10],52%
same,Population Membrane Permeable-Phenotype (%),[10],5%
same,Population Mitochondria Different-Phenotype (%),[10],3%
same,Population Mitotic Cells (%),[10],61%
same,Population Pyknosed Nuclei (%),[10],14%
same,Population Tubulin-Different-Phenotype (%),[10],43%
same,Total Cell Count,[10],159
same,Population Apoptotic (%),[11],87%
same,Population Fragmented Nuclei (%),[11],21%
same,Population Healthy Nuclei (%),[11],66%
same,Population Hoechst High Intensity Objects (%),[11],4%
same,Population Membrane Permeable-Phenotype (%),[11],0%
same,Population Mitochondria Different-Phenotype (%),[11],4%
same,Population Mitotic Cells (%),[11],12%
same,Population Normal (%),[11],95%
same,Population Pyknosed Nuclei (%),[11],11%
same,Population Tubulin-Different-Phenotype (%),[11],25%
same,Total Cell Count,[11],141
same,Population Apoptotic (%),[12],90%
same,Population Fragmented Nuclei (%),[12],31%
same,Population Healthy Nuclei (%),[12],60%
same,Population Hoechst High Intensity Objects (%),[12],0%
same,Population Membrane Permeable-Phenotype (%),[12],7%
same,Population Mitotic Cells (%),[12],10%
same,Population Normal (%),[12],99%
same,Population Pyknosed Nuclei (%),[12],8%
same,Population Tubulin-Different-Phenotype (%),[12],56%
same,Total Cell Count,[12],116
